Results taken from ChEMBL document CHEMBL4834403, “Design and Synthesis of Novel Epigenetic Inhibitors Targeting Histone Deacetylases, DNA Methyltransferase 1, and Lysine Methyltransferase G9a with In Vivo Efficacy in Multiple Myeloma” (J Med Chem, 2021).
Activity calls are given as the source filed them. No cut-off for these calls is given here.

What was measured:
Histone deacetylase 1 = Histone deacetylase 1 (Homo sapiens, UniProt Q13547); assay: Inhibition of full length human C-terminal His-tagged/C-terminal Flag-tagged HDAC1 using fluorogenic acetylated peptide as substrate incubated for 30 mins by fluorescence plate reader assay
Histone deacetylase 2 = Histone deacetylase 2 (Homo sapiens, UniProt Q92769)
Histone deacetylase 2, sequence (Q92769 whole entry): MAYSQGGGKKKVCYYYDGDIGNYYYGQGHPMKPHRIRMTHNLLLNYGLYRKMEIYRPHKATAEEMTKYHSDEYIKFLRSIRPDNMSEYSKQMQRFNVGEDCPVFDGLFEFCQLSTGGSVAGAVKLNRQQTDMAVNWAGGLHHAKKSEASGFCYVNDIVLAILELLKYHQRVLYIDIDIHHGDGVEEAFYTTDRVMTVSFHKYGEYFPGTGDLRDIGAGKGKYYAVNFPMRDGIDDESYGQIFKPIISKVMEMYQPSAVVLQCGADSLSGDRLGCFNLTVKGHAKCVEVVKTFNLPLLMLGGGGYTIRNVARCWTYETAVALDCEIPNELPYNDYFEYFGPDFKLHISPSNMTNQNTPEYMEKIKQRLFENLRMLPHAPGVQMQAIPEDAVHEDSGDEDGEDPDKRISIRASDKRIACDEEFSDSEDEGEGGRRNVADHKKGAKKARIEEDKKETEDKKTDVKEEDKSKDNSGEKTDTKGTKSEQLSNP

[1] = biological target: Histone deacetylase 3/Nuclear receptor corepressor 2 (HDAC3/NCoR2) (Homo sapiens, UniProt O15379); assay: Inhibition of full length human C-terminal His-tagged HDAC3/human N-terminal GST-agged NCOR2 using fluorogenic acetylated peptide as substrate incubated for 30 mins by fluorescence plate reader assay; type: protein-complex assay
Histone deacetylase 3/Nuclear receptor corepressor 2 (HDAC3/NCoR2), sequence (O15379 whole entry): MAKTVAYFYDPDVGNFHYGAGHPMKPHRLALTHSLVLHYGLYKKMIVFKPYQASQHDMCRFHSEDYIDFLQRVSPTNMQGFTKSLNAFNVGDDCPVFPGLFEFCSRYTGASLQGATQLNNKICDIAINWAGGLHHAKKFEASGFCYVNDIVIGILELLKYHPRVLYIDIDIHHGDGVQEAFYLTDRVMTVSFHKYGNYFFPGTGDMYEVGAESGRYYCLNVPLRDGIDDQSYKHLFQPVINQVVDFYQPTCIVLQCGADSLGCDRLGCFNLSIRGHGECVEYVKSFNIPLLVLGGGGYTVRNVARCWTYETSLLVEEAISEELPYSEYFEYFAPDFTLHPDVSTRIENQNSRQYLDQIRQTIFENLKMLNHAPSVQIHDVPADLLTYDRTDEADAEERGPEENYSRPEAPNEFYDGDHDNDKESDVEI
Histone deacetylase 3/Nuclear receptor corepressor 2 (HDAC3/NCoR2), sequence (Q9Y618 whole entry, further chain): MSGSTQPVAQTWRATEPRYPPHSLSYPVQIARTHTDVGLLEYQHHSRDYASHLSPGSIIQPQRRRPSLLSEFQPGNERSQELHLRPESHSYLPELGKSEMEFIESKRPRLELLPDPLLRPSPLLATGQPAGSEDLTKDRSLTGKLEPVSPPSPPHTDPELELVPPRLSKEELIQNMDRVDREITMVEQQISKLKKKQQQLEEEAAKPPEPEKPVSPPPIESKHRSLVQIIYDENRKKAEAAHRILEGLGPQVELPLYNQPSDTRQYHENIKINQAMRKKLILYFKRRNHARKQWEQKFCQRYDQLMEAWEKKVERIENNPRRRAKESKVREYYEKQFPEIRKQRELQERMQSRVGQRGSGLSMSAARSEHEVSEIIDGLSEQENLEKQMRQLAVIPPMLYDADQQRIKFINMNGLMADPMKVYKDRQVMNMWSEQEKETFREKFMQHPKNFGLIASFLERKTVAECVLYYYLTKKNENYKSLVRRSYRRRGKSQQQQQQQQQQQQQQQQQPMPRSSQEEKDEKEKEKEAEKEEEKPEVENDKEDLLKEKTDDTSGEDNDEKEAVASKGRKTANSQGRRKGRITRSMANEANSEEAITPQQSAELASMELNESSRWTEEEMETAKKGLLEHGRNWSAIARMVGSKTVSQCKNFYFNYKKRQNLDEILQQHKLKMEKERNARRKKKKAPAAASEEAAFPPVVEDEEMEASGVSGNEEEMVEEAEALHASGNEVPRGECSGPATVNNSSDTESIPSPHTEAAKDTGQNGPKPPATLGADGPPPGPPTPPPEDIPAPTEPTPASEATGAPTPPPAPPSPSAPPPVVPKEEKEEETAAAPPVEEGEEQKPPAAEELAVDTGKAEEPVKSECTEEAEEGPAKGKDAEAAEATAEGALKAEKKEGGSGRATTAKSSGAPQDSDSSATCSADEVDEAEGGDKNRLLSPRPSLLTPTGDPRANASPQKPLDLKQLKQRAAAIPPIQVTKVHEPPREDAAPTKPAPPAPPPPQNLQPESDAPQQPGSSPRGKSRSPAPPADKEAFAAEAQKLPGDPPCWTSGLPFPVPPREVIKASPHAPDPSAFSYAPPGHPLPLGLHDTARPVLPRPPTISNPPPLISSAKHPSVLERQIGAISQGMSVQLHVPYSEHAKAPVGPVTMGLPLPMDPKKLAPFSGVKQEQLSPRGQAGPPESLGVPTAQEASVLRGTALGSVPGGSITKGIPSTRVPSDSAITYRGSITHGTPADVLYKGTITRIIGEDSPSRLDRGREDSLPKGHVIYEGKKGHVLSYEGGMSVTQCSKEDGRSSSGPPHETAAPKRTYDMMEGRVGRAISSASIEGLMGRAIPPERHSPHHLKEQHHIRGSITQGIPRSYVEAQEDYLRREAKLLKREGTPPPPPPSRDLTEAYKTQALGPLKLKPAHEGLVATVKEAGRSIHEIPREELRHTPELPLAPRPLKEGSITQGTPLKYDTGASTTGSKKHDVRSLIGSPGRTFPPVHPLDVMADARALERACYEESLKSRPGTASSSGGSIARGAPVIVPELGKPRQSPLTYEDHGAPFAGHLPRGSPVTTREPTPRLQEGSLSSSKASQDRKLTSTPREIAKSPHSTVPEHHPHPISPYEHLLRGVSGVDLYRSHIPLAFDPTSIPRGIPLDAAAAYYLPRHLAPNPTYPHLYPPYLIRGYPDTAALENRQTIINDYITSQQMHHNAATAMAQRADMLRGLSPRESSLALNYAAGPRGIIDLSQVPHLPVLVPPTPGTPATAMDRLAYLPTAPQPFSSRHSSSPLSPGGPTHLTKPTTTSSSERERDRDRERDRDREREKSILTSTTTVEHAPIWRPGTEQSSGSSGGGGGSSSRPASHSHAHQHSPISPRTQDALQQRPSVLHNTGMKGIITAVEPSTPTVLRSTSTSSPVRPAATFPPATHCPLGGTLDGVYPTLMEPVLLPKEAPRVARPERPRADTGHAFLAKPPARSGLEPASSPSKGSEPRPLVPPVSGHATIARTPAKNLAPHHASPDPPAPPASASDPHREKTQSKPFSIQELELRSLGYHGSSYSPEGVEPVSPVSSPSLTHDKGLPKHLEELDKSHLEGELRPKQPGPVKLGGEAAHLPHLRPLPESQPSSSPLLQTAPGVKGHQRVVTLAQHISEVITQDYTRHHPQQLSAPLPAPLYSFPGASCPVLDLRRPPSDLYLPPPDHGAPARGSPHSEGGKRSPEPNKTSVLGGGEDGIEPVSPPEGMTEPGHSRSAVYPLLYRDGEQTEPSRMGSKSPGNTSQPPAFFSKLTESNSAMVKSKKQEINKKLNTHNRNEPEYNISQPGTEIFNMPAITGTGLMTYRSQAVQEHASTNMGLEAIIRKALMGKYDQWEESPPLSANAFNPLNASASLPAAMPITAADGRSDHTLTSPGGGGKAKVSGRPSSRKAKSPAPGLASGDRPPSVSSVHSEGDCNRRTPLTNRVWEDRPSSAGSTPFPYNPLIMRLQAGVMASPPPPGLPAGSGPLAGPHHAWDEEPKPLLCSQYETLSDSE

[2] = biological target: T1, Protein deacetylase HDAC6 (Homo sapiens, UniProt Q9UBN7); assay: Inhibition of full length human N-terminal GST-tagged HDAC6 using fluorogenic acetylated peptide as substrate incubated for 30 mins by fluorescence plate reader assay
T1 sequence (Q9UBN7 whole entry): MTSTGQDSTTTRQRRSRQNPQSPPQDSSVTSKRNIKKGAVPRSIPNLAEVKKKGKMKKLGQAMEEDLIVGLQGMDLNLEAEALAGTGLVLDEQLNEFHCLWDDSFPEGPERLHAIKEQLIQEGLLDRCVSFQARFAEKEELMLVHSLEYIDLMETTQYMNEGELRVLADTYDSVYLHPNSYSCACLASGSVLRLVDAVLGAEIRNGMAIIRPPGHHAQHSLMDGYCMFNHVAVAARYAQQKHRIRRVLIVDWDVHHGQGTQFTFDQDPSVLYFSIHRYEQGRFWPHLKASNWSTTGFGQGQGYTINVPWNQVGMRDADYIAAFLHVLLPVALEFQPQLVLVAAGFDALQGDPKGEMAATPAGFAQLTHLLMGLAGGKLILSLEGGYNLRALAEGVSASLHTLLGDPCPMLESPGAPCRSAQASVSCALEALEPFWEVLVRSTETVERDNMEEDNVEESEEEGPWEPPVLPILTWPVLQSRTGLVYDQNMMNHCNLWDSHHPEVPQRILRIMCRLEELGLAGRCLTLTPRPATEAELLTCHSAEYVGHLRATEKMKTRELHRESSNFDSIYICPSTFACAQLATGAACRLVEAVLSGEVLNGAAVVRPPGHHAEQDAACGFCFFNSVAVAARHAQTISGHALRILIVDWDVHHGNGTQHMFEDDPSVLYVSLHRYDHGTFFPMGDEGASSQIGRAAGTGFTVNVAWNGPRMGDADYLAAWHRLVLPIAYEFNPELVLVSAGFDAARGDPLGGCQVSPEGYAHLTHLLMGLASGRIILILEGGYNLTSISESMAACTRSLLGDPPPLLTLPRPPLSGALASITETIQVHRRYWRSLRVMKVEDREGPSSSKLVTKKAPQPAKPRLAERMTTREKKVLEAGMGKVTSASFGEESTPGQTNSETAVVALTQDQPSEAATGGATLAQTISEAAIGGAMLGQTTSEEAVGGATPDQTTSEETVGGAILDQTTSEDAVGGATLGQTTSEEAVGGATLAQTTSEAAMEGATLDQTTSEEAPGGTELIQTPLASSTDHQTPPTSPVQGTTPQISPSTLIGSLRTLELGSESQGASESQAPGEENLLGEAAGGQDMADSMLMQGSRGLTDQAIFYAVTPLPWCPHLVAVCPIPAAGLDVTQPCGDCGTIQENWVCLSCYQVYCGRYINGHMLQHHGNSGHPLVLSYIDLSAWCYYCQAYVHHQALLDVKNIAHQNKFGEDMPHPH

[3] = biological target: T2, Histone-lysine N-methyltransferase EHMT2 (Homo sapiens, UniProt Q96KQ7); assay: Inhibition of human G9a enzyme using histone monomethyl-H3K9 peptide as substrate incubated for 1 hr in presence of SAM by TR-FRET assay
T2 sequence (Q96KQ7 whole entry): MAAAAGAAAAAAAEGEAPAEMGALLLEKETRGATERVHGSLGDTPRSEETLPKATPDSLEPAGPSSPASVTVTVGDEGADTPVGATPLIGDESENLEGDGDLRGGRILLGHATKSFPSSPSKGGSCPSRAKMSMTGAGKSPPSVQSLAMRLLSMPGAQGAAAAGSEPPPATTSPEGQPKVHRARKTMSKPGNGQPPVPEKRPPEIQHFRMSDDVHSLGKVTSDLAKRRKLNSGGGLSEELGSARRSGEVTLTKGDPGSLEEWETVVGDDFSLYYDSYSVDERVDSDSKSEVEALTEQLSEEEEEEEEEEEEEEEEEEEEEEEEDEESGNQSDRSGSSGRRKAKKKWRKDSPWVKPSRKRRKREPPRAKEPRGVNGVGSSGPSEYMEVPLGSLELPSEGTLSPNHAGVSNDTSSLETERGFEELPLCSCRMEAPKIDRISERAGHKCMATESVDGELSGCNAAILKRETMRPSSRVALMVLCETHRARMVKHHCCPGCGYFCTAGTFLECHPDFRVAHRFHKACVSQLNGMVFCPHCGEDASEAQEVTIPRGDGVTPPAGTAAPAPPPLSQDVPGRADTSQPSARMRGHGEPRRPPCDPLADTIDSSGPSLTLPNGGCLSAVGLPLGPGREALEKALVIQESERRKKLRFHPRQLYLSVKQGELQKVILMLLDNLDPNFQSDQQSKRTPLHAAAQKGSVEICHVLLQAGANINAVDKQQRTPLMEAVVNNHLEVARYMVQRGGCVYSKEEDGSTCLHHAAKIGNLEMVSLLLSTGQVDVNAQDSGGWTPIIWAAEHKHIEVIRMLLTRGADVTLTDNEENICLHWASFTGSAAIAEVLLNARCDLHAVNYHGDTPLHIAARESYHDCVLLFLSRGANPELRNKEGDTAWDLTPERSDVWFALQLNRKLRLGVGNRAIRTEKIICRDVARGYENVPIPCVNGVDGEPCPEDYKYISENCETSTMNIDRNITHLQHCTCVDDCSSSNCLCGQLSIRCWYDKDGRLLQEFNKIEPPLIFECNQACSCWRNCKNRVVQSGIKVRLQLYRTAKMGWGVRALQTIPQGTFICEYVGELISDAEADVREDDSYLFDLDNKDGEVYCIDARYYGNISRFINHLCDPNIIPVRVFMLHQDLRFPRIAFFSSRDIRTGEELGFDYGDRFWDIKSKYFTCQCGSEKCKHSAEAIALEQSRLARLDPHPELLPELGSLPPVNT

[4] = biological target: DNA (cytosine-5)-methyltransferase 1 (Homo sapiens, UniProt P26358); assay: Inhibition of human DNMT1 enzyme using polydeoxy-inosine polydeoxy-cytosine DNA as substrate incubated for 15 mins in presence of SAM by TR-FRET assay
DNA (cytosine-5)-methyltransferase 1, sequence (P26358 whole entry): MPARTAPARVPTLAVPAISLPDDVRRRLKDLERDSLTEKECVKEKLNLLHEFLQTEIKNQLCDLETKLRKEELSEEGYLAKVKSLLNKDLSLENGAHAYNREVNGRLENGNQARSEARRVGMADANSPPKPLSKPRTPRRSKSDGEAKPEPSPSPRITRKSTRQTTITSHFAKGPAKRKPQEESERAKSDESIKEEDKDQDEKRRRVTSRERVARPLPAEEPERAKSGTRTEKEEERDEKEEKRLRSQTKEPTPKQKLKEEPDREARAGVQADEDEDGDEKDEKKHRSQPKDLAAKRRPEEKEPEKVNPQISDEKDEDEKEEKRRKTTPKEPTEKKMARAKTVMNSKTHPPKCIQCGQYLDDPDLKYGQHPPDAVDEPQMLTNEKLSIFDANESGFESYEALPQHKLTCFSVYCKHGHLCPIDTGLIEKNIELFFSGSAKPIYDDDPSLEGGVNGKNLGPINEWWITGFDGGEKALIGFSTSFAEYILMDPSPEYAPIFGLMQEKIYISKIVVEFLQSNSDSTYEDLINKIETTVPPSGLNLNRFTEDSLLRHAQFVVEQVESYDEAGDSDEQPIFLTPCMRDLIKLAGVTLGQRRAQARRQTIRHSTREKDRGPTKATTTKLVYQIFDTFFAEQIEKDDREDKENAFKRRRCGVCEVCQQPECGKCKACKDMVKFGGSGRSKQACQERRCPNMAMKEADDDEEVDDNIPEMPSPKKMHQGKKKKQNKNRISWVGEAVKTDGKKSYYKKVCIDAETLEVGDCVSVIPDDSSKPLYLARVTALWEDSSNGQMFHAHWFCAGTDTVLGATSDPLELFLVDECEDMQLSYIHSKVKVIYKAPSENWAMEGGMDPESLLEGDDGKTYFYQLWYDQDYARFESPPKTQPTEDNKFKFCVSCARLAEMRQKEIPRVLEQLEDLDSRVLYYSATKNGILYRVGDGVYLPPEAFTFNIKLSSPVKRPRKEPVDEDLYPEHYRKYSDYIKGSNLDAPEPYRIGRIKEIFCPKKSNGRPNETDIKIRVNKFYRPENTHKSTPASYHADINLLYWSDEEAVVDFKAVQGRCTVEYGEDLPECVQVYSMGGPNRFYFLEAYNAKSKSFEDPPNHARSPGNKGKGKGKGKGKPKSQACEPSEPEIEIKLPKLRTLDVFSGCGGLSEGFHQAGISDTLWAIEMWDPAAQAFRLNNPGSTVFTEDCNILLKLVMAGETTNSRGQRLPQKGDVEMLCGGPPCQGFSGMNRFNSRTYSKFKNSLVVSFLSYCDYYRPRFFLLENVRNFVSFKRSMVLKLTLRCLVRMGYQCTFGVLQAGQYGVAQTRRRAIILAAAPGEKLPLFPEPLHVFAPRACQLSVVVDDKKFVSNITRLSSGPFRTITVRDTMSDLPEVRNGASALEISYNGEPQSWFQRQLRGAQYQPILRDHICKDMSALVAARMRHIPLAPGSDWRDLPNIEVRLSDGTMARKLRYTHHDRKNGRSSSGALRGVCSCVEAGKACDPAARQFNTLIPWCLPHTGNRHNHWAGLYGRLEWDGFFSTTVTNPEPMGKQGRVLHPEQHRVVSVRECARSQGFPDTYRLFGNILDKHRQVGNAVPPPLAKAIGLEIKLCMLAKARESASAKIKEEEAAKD

MM1.S = assay: Antiproliferative activity against human MM1.S cells assessed as inhibition of cell proliferation measured up to 72 hrs by CellTiter96 Aqueous one reagent based assay; type: functional
THLE-2 = assay: Cytotoxicity against human THLE-2 cells assessed as decrease in cell viability measured after 72 hrs by Vialight-plus cell proliferation assay; type: cell-based; settings: thle-2, 72 h
Method in brief: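 Human THLE-2 cells exposed to compound for 72 h. Cytotoxicity reported as LC50 and pLC50, averaged from at least two independent experiments on different days.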

[5] = Permeability of the compound in PBS/EtOH buffer (70:30) incubated for 18 hrs by UV plate reader based PAMPA assay; type: ADME; settings: read-out: permeability
[6] = biological target: T3, Histone-lysine N-methyltransferase EHMT2 (Mus musculus, UniProt Q9Z148); assay: Inhibition of mouse thymus 6His-sumo-tagged G9a (969 to 1263 residues) expressed in Escherichia coli BL21 (DE3) using histone H3 as substrate incubated for 30 mins by MALDI-TOF-MS analysis
T3 sequence (Q9Z148 whole entry): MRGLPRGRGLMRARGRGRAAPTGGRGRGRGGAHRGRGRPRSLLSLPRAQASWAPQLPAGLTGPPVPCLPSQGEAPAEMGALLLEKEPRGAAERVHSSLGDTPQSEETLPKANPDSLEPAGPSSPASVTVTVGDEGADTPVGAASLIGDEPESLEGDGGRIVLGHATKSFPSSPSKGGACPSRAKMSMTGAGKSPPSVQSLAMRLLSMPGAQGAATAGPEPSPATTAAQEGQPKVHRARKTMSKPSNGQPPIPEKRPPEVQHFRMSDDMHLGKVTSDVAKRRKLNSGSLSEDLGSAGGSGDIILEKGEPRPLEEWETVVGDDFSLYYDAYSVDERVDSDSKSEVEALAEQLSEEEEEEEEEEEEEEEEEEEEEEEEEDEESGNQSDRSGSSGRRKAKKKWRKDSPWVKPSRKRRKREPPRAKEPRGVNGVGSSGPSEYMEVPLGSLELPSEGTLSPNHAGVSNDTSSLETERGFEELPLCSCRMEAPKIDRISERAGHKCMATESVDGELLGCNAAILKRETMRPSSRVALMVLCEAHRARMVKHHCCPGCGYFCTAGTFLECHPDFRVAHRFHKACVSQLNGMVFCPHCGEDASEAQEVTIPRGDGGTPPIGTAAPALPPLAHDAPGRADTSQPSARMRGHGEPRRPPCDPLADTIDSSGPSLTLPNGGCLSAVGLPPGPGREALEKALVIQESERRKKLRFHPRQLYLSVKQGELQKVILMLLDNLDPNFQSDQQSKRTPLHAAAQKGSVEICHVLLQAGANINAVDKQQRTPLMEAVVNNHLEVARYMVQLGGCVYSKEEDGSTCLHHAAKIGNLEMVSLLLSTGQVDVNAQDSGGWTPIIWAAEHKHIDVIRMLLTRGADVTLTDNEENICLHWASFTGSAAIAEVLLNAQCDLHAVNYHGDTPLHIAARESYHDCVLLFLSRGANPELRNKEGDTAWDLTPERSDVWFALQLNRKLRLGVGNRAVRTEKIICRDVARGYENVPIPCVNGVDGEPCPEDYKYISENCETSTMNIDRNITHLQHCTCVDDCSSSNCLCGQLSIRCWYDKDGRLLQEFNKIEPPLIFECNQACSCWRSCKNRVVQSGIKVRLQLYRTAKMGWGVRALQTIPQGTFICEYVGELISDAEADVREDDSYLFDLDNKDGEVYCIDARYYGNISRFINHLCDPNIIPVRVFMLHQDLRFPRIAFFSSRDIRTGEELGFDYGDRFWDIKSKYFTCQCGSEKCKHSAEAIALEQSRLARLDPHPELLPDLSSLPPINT

[7] = biological target: T4, Histone-lysine N-methyltransferase EHMT2 (Homo sapiens) (UniProt Q96KQ7); assay: Inhibition of G9A in human MM1.S cells assessed as decrease in H3K9Me2 levels up to 50 uM after 48 hrs by Western blot analysis; type: cell-based; settings: dose microM <=50, time 48.0 hrs
T4 sequence (whole entry): T2 sequence (Q96KQ7 whole entry)
Method in brief: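 MM1.S cells exposed 48 h across a concentration range. Global H3K9Ac and H3K9me2 read by Western blot; run in duplicate.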

[8] = time hrs <=72, read-out: pGI50 (converted)

Row | SMILES | IC50 (Histone deacetylase 1) [nM] | IC50 (Histone deacetylase 2) [nM] | IC50 [1] [nM] | IC50 [2] [nM] | IC50 [3] [nM] | IC50 [4] [nM] | GI50 (MM1.S; time hrs <=72, read-out: GI50) [nM] | GI50 (MM1.S; [8]) [nM] | LC50 (THLE-2) [nM] | pLC50 (THLE-2) | Papp at 18 h [5] [×10⁻⁶ cm/s] | IC50 [6] [nM] | inhibition [7]
1 | COc1cc2c(NCc3ccc(C(=O)NO)cc3)cc(-c3ccc(C)o3)nc2cc1OCCCN1CCCC1 | 9 | 60 | 21 | 11 | 471 | 795 | 4500 | 4470 | 11300 | 4.95 | 0.1 | – | –
2 | COc1ccc2c(NC3CCN(Cc4ccccc4)CC3)nc(NCCNC(=O)CCCCCC(=O)NO)nc2c1 | – | – | – | – | – | – | – | – | – | – | – | 7140 | –
3 | COc1cc2nc(-c3ccc(C)o3)cc(NCC3CCC(C(=O)NO)CC3)c2cc1OC (configuration not stated) | 38 | 274 | 206 | 41 | > 10000 | 2850 | 5830 | 5750 | 9600 | 5.02 | 0.393 | – | –
4 | COc1cc2nc(-c3ccc(C)o3)cc(NCC3C4CCC3CN(c3ncc(C(=O)NO)cn3)C4)c2cc1OC (configuration not stated) | 22 | 125 | 33 | 239 | > 10000 | 1680 | 459 | 457 | 1350 | 5.87 | 0.959 | – | –
5 | COc1cc2c(cc1OCCCN1CCCC1)N=C(N)C21CCC1 | – | – | – | – | – | – | – | – | – | – | – | – | Active
6 | COc1cc2nc(-c3ccc(C)o3)cc(NC3CCN(c4ncc(C(=O)NO)cn4)CC3)c2cc1OC | 63 | 409 | 73 | 343 | > 10000 | 7140 | 1020 | 1020 | 3090 | 5.51 | 0.596 | – | –
7 | COc1cc2nc(-c3ccc(C)o3)cc(NCc3ccc(C(=O)NO)cc3)c2cc1OC | 14 | 91 | 44 | 22 | > 10000 | 5400 | 520 | 525 | 2330 | 5.63 | 0.534 | – | –
